What was measured:
Mus musculus [1] = experiment: Toxicity in BALB/c nu/nu mouse xenografted with human DMS53 cells assessed as change in body weight at 6 mg/kg, iv administered for 5 days a week measured after 21 days; format: organism-based, DMS-53; design: dose 6 mg/kg, route intravenous; conditions: in vivo, 504 h
Outline: (§1)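 DMS-53 xenografts in nude mice; dosing started at 100 mm3 tumor volume. Agents given iv via tail vein, 5 days/week for 21 days, vehicle 30% propylene glycol/saline, vehicle-treated controls. Mice sacrificed day 21. Body and organ weights and hematological indices recorded. Spleen, kidney, liver, heart, lungs and brain were stained with H&E, Perls' and Gomori Trichrome and read by an independent veterinary pathologist.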

Mus musculus [2] = experiment: Toxicity in BALB/c nu/nu mouse xenografted with human DMS53 cells assessed as change in reticulocyte count at 3 mg/kg, iv administered for 5 days a week measured after 21 days; format: organism-based, DMS-53; design: dose 3 mg/kg, route intravenous; conditions: in vivo, 504 h
Outline: (§2)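 Nude mice carrying DMS-53 xenografts (treatment from 100 mm3) received iv tail-vein doses in 30% propylene glycol/saline, 5 days/week for 21 days. Hematological indices (RBC, hemoglobin, hematocrit, reticulocytes, WBC, platelets) were then compared with vehicle controls.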

Mus musculus [3] = experiment: Toxicity in BALB/c nu/nu mouse xenografted with human DMS53 cells assessed as change in hemoglobin level at 3 mg/kg, iv administered for 5 days a week measured after 21 days; format: organism-based, DMS-53; design: dose 3 mg/kg, route intravenous; conditions: in vivo, 504 h; outline: as §1
Mus musculus [4] = experiment: Toxicity in BALB/c nu/nu mouse xenografted with human DMS53 cells assessed as body weight change at 20 mg/kg, po administered for 3 times a week measured after 20 days; format: organism-based, DMS-53; design: dose 20 mg/kg, route oral; conditions: in vivo, 480 h
Outline: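 DMS-53 xenograft nude mice dosed by oral gavage 3 times/week in 30% propylene glycol/saline, with vehicle controls. Average body weight recorded during 20 days of treatment. n = 6–11 mice/condition, mean ± SD.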

Mus musculus [5] = experiment: Toxicity in BALB/c nu/nu mouse xenografted with human DMS53 cells assessed as change in platelet count at 3 mg/kg, iv administered for 5 days a week measured after 21 days; format: organism-based, DMS-53; design: dose 3 mg/kg, route intravenous; conditions: in vivo, 504 h; outline: as §2
Mus musculus [6] = experiment: Toxicity in BALB/c nu/nu mouse xenografted with human DMS53 cells assessed as cardiac fibrosis at 6 mg/kg, iv administered for 5 days a week measured after 21 days by […]; format: organism-based, Heart, DMS-53; design: dose 6 mg/kg, route intravenous; conditions: in vivo, 504 h
Outline: (§3)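 DMS-53 xenograft nude mice given agents iv by tail vein 5 days/week in 30% propylene glycol/saline for 21 days. At sacrifice, heart sections were stained with Gomori Trichrome to detect fibrosis. Spleen, kidney, liver, heart, lungs and brain were also stained with H&E and Perls' and examined by an independent veterinary pathologist.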

Mus musculus [7] = experiment: Toxicity in human DMS53 cells xenografted BALB/c nu/nu mouse assessed as change in organ weight at 6 mg/kg, iv administered for 5 days a week measured after 21 days; format: organism-based, DMS-53; design: dose 6 mg/kg, route intravenous; conditions: in vivo, 504 h
Outline: (§4)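 DMS-53 xenograft-bearing nude mice, treatment started at 100 mm3 tumour volume: iv tail-vein dosing in 30% propylene glycol/saline, 5 days/week for 21 days. Organs were weighed at sacrifice and compared with vehicle-control mice.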

Mus musculus [8] = experiment: Toxicity in BALB/c nu/nu mouse xenografted with human DMS53 cells assessed as change in hematopoetic cells in splenic red pulp at 6 mg/kg, iv administered for 5 days a week measured after 21 days by hematoxylin and eosin staining method; format: organism-based, DMS-53; design: dose 6 mg/kg, route intravenous; conditions: in vivo, 504 h; outline: as §1
Mus musculus [9] = experiment: Toxicity in BALB/c nu/nu mouse xenografted with human DMS53 cells assessed as vacuolation at 6 mg/kg, iv administered for 5 days a week measured after 21 days by hematoxylin and eosin staining method; format: organism-based, DMS-53; design: dose 6 mg/kg, route intravenous; conditions: in vivo, 504 h
Outline: (§5)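 Nude mice with DMS-53 xenografts dosed by tail-vein iv injection in 30% propylene glycol/saline, starting at 100 mm3 tumour volume, 5 days/week for 21 days. Spleen, kidney, liver, heart, lungs and brain were stained with H&E, Perls' (Fe loading) and Gomori Trichrome (fibrosis) by standard methods, and an independent veterinary pathologist examined them.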

Mus musculus [10] = experiment: Toxicity in BALB/c nu/nu mouse xenografted with human DMS53 cells assessed as change in spleen weight at 7.5 mg/kg, po administered for 3 times a week measured after 20 days; format: organism-based, DMS-53; design: dose 7.5 mg/kg, route oral; conditions: in vivo, 480 h
Outline: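 DMS-53 xenograft nude mice were gavaged 3 times/week in 30% propylene glycol/saline vehicle for 20 days and then sacrificed. Organ weights and histology of spleen, kidney, liver, heart, lungs and brain were compared with vehicle controls. n = 6-11 mice/condition.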

Mus musculus [11] = experiment: Toxicity in BALB/c nu/nu mouse xenografted with human DMS53 cells assessed as hepatocellular fibrosis at 3 mg/kg, iv administered for 5 days a week measured after 21 days by hematoxylin and eosin staining method; format: organism-based, DMS-53; design: dose 3 mg/kg, route intravenous; conditions: in vivo, 504 h; outline: as §5
Mus musculus [12] = experiment: Toxicity in BALB/c nu/nu mouse xenografted with human DMS53 cells assessed as hepatocellular fibrosis at 8 mg/kg, iv administered for 5 days a week measured after 21 days by hematoxylin and eosin staining method; format: organism-based, DMS-53; design: dose 8 mg/kg, route intravenous; conditions: in vivo, 504 h; outline: as §5
Mus musculus [13] = experiment: Toxicity in BALB/c nu/nu mouse xenografted with human DMS53 cells assessed as hepatocellular necrosis at 4 mg/kg, iv administered for 5 days a week measured after 21 days by hematoxylin and eosin staining method; format: organism-based, DMS-53; design: dose 4 mg/kg, route intravenous; conditions: in vivo, 504 h; outline: as §5
Mus musculus [14] = experiment: Toxicity in BALB/c nu/nu mouse xenografted with human DMS53 cells assessed as change in platelet count at 8 mg/kg, iv administered for 5 days a week measured after 21 days; format: organism-based, DMS-53; design: dose 8 mg/kg, route intravenous; conditions: in vivo, 504 h; outline: as §2
Mus musculus [15] = experiment: Toxicity in BALB/c nu/nu mouse xenografted with human DMS53 cells assessed as change in lungs histology at 4 mg/kg, iv administered for 5 days a week measured after 21 days by hematoxylin and eosin staining method; format: organism-based, DMS-53; design: dose 4 mg/kg, route intravenous; conditions: in vivo, 504 h; outline: as §1
Mus musculus [16] = experiment: Toxicity in BALB/c nu/nu mouse xenografted with human DMS53 cells assessed as change in brain histology at 8 mg/kg, iv administered for 5 days a week measured after 21 days by hematoxylin and eosin staining method; format: organism-based, DMS-53; design: dose 8 mg/kg, route intravenous; conditions: in vivo, 504 h; outline: as §1
Mus musculus [17] = experiment: Toxicity in BALB/c nu/nu mouse xenografted with human DMS53 cells assessed as change in lung weight at 20 mg/kg, po administered for 3 times a week measured after 20 days; format: organism-based, DMS-53; design: dose 20 mg/kg, route oral; conditions: in vivo, 480 h
Outline: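 Nude mice bearing DMS-53 xenografts gavaged 3 times/week for 20 days, vehicle 30% propylene glycol/saline, vehicle controls, n = 6-11 mice/condition. Sacrifice on day 20. Organ weights and hematological indices recorded. Spleen, kidney, liver, heart, lungs and brain examined histologically, hearts stained with Gomori Trichrome for fibrosis.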

Mus musculus [18] = experiment: Cardiotoxicity in BALB/c nu/nu mouse xenografted with human DMS53 cells at 4 mg/kg, iv administered for 5 days a week measured after 21 days; format: toxicity, organism-based, DMS-53; design: dose 4 mg/kg, route intravenous; conditions: in vivo, 504 h; outline: as §3
Mus musculus [19] = experiment: Toxicity in BALB/c nu/nu mouse xenografted with human DMS53 cells assessed as change in body weight at 4 mg/kg, iv administered for 5 days a week measured after 21 days; format: organism-based, DMS-53; design: dose 4 mg/kg, route intravenous; conditions: in vivo, 504 h; outline: as §1
Mus musculus [20] = experiment: Toxicity in BALB/c nu/nu mouse xenografted with human DMS53 cells assessed as change in platelet count at 4 mg/kg, iv administered for 5 days a week measured after 21 days; format: organism-based, DMS-53; design: dose 4 mg/kg, route intravenous; conditions: in vivo, 504 h; outline: as §2
Mus musculus [21] = experiment: Toxicity in BALB/c nu/nu mouse xenografted with human DMS53 cells assessed as change in organ weight at 4 mg/kg, iv administered for 5 days a week measured after 21 days; format: organism-based, DMS-53; design: dose 4 mg/kg, route intravenous; conditions: in vivo, 504 h; outline: as §4
Mus musculus [22] = experiment: Toxicity in BALB/c nu/nu mouse xenografted with human DMS53 cells assessed as cardiac fibrosis at 4 mg/kg, iv administered for 5 days a week measured after 21 days by […]; format: organism-based, Heart, DMS-53; design: dose 4 mg/kg, route intravenous; conditions: in vivo, 504 h; outline: as §3
Mus musculus [23] = experiment: Toxicity in BALB/c nu/nu mouse xenografted with human DMS53 cells assessed as change in hematopoetic cells in splenic red pulp at 4 mg/kg, iv administered for 5 days a week measured after 21 days by hematoxylin and eosin staining method; format: organism-based, DMS-53; design: dose 4 mg/kg, route intravenous; conditions: in vivo, 504 h; outline: as §1

Measured: Activity

CCN(C)C(=S)NN=C(c1ccccn1)c1ccccn1.Cl
Non-toxic: Mus musculus [1] | Mus musculus [2] | Mus musculus [3] | Mus musculus [4] | Mus musculus [6] | Mus musculus [8] | Mus musculus [11]
Toxic: Mus musculus [5] | Mus musculus [7] | Mus musculus [9] | Mus musculus [10]

CN(C(=S)NN=C(c1ccccn1)c1ccccn1)C1CCCCC1.Cl
Non-toxic: Mus musculus [12] | Mus musculus [13] | Mus musculus [14] | Mus musculus [15] | Mus musculus [16] | Mus musculus [17] | Mus musculus [18] | Mus musculus [19] | Mus musculus [21] | Mus musculus [22] | Mus musculus [23]
Toxic: Mus musculus [20]
